Data published in ChEMBL document CHEMBL4002615, “Investigation of piperazine benzamides as human β3 adrenergic receptor agonists for the treatment of overactive bladder” (Bioorg Med Chem Lett, 2017).
pEC50, pIC50: −log10 of the molar value.

Assays:
[1] = molecular target: T1, Beta-3 adrenergic receptor (Homo sapiens, UniProt P13945); test: Agonist activity at human beta3 adrenergic receptor
How it was run: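 Human β3 receptor agonist EC50 given as the mean of at least two experiments.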
Target sequence in this assay (P13945 whole entry): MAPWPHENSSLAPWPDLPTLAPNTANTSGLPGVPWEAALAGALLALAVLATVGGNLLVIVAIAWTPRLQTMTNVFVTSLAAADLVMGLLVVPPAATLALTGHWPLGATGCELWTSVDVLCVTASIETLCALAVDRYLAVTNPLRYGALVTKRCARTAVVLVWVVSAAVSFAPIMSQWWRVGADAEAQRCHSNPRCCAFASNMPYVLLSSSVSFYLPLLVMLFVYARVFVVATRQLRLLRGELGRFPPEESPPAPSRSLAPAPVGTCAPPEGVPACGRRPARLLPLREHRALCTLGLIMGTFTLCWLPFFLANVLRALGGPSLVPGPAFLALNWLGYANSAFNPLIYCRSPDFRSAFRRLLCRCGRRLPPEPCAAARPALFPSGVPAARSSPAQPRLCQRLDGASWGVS

[2] = molecular target: T1, Beta-3 adrenergic receptor; test: Agonist activity at human beta3 adrenergic receptor relative to R-(-)-isoproterenol
Target sequence in this assay (P13945 whole entry, looked up): as the sequence (P13945 whole entry) above

[3] = molecular target: Beta-1 adrenergic receptor (Homo sapiens, UniProt P08588); test: Activity at human beta1 adrenergic receptor
Sequence of Beta-1 adrenergic receptor (P08588 whole entry): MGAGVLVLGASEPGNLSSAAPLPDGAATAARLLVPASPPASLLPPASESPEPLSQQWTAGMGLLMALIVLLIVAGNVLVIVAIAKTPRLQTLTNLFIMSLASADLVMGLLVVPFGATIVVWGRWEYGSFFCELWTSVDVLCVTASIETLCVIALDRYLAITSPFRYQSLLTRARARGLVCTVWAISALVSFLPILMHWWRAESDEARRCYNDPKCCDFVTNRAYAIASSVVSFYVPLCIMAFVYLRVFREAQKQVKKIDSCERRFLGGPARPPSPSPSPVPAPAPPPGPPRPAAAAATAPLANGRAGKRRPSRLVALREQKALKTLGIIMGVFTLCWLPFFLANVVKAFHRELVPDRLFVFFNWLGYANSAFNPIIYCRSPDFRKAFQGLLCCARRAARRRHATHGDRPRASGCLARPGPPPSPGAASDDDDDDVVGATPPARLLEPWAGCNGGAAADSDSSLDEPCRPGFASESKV

[4] = molecular target: Beta-2 adrenergic receptor (Homo sapiens, UniProt P07550); test: Activity at human beta2 adrenergic receptor
Sequence of Beta-2 adrenergic receptor (P07550 whole entry): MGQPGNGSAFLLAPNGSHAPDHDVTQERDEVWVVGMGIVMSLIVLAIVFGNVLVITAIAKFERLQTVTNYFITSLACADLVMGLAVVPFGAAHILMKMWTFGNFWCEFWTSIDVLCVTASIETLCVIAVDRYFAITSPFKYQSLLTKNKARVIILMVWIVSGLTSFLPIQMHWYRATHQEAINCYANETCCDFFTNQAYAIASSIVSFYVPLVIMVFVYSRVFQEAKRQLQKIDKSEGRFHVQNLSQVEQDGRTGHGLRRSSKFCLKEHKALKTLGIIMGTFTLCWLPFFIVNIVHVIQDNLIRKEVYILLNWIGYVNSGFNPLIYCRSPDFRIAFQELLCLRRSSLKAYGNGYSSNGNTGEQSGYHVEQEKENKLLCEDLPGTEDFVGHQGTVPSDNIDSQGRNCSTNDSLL

[5] = molecular target: Sodium channel protein type 5 subunit alpha (Homo sapiens, UniProt Q14524); test: Inhibition of human Nav1.5 by electrophysiology method
Sequence of Sodium channel protein type 5 subunit alpha (Q14524 whole entry): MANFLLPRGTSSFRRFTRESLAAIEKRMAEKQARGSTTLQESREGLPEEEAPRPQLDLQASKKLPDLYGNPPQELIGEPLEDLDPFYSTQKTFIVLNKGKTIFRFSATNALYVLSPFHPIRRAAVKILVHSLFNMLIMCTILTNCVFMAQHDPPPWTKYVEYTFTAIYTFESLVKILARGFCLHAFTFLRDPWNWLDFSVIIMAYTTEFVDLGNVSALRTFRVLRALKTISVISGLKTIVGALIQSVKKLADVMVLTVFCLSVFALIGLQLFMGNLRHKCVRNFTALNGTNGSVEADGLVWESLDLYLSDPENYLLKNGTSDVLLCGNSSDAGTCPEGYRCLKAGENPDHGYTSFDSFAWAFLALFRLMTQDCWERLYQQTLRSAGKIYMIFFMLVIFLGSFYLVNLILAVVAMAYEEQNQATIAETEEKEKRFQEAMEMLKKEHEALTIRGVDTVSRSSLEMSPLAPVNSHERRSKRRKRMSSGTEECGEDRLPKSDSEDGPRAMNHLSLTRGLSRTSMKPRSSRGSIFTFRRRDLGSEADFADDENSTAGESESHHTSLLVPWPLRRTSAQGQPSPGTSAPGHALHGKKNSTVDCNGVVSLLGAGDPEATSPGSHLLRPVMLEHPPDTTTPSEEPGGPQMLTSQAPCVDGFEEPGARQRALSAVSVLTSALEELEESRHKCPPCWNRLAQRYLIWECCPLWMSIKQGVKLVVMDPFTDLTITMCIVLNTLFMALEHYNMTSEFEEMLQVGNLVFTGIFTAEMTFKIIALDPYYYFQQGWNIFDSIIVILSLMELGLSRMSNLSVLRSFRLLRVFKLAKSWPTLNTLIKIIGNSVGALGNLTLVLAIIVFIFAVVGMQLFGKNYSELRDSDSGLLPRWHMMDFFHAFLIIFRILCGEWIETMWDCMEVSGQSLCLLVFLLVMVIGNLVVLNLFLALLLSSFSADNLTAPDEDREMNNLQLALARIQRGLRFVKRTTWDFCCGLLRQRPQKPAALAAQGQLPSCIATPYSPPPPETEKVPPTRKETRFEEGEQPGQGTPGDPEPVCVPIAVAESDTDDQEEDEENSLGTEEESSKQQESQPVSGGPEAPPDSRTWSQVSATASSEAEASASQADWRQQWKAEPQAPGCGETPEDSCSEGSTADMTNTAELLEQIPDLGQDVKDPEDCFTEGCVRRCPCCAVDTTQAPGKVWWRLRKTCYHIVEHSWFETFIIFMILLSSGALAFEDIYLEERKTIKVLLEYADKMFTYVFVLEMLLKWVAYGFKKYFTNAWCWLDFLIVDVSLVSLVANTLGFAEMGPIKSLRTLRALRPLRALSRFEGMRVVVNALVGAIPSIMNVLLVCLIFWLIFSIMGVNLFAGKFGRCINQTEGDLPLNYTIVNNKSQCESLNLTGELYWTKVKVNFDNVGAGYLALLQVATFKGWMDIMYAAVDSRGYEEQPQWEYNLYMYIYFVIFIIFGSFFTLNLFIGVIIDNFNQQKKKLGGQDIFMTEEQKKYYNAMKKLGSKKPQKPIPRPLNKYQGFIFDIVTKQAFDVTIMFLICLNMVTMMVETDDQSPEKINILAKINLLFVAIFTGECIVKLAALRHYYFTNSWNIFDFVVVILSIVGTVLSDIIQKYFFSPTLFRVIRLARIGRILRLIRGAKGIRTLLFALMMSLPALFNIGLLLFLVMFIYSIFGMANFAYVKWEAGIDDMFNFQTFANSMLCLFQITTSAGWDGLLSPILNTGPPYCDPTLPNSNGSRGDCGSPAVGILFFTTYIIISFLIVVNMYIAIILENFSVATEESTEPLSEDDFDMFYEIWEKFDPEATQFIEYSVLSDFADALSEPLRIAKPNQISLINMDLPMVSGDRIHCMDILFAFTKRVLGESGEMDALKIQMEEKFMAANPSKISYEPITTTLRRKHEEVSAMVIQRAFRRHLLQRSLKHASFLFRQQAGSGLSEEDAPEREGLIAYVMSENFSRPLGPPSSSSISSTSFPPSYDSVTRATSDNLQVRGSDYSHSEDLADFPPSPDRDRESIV

[6] = molecular target: Sodium-dependent serotonin transporter (Homo sapiens, UniProt P31645); test: Inhibition of SERT (unknown origin)
Sequence of Sodium-dependent serotonin transporter (P31645 whole entry): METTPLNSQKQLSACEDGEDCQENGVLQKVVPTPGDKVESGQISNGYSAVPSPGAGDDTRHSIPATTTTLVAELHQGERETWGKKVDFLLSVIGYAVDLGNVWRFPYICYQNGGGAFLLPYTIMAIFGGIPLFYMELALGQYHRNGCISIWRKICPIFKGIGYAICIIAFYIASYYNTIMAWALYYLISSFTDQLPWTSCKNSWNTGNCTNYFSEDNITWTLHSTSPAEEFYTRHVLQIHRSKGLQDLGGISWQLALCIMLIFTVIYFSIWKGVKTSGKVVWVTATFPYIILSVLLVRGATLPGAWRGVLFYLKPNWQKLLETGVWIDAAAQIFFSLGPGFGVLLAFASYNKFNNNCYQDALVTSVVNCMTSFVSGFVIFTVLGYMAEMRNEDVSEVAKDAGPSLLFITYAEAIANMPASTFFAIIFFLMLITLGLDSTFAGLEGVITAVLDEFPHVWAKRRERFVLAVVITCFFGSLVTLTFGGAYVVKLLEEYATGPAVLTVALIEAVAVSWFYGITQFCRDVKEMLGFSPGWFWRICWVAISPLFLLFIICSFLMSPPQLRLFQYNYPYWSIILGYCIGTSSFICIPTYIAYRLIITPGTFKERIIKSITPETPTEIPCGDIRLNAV

[7] = Induction of phospholipidosis in human HepG2 cells; assay type: cell-based; conditions: read-out: A50
[8] = molecular target: Sodium-dependent noradrenaline transporter (Homo sapiens, UniProt P23975); test: Inhibition of NET (unknown origin) expressed in HEK293 cells assessed as reduction in norepinephrine reuptake; assay type: cell-based
Sequence of Sodium-dependent noradrenaline transporter (P23975 whole entry): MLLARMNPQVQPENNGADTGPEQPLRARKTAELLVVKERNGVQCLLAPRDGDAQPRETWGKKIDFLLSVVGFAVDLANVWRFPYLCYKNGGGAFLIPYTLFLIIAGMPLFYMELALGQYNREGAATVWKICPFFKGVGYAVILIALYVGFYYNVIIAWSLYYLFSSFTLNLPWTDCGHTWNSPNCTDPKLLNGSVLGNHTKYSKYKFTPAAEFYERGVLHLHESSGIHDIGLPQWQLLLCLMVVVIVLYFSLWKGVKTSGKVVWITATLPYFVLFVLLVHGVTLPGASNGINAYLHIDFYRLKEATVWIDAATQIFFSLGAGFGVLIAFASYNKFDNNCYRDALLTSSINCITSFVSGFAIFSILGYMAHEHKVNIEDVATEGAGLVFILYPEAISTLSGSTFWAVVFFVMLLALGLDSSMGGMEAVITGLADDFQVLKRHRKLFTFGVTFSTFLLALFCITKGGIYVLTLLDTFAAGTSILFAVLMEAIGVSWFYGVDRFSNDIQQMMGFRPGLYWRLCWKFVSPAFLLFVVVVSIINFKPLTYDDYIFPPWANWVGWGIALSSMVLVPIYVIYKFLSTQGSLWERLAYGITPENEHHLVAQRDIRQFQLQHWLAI

[9] = Volume of distribution in rat at 1 mg/kg, iv or 2 mg/kg, po; assay type: ADME, organism-based; conditions: in vivo
[10] = Plasma clearance in rat at 1 mg/kg, iv or 2 mg/kg, po; assay type: ADME, organism-based
[11] = test system: Rattus norvegicus; test: Unbound clearance in rat at 1 mg/kg, iv or 2 mg/kg, po; assay type: ADME, organism-based; conditions: in vivo
[12] = Half life in rat at 1 mg/kg, iv or 2 mg/kg, po; assay type: ADME, organism-based; conditions: in vivo
[13] = test system: Rattus norvegicus; test: Total dose normalized AUC in rat 2 mg/kg, po; assay type: ADME, organism-based; conditions: in vivo
[14] = test system: Rattus norvegicus; test: Unbound dose normalized AUC in rat 2 mg/kg, po; assay type: ADME, organism-based; conditions: in vivo
[15] = Oral bioavailability in rat 2 mg/kg; assay type: ADME, organism-based; conditions: in vivo
[16] = Unbound fraction in rat at 1 mg/kg, iv or 2 mg/kg, po; assay type: ADME, organism-based; conditions: in vivo
[17] = Plasma clearance in dog at 0.5 mg/kg, iv or 2 mg/kg, po; assay type: ADME, organism-based, Canis lupus familiaris
[18] = test system: Canis familiaris; test: Unbound clearance in dog at 0.5 mg/kg, iv or 2 mg/kg, po; assay type: ADME, organism-based, Canis lupus familiaris; conditions: in vivo
[19] = Volume of distribution in dog at 0.5 mg/kg, iv or 2 mg/kg, po; assay type: ADME, organism-based, Canis lupus familiaris; conditions: in vivo
[20] = Half life in dog at 0.5 mg/kg, iv or 2 mg/kg, po; assay type: ADME, organism-based, Canis lupus familiaris; conditions: in vivo
[21] = test system: Canis familiaris; test: Total dose normalized AUC in dog at 2 mg/kg, po; assay type: ADME, organism-based, Canis lupus familiaris; conditions: in vivo
[22] = test system: Canis familiaris; test: Unbound dose normalized AUC in dog at 2 mg/kg, po; assay type: ADME, organism-based, Canis lupus familiaris; conditions: in vivo
[23] = Oral bioavailability in dog at 2 mg/kg; assay type: ADME, organism-based, Canis lupus familiaris; conditions: in vivo
[24] = Unbound fraction in dog at 0.5 mg/kg, iv or 2 mg/kg, po; assay type: ADME, organism-based, Canis lupus familiaris; conditions: in vivo
[25] = molecular target: Voltage-gated inwardly rectifying potassium channel KCNH2 (Homo sapiens, UniProt Q12809); test: Inhibition of human ERG
[26] = Plasma clearance in rhesus monkey at 0.5 mg/kg, iv or 2 mg/kg, po; assay type: ADME, organism-based, Macaca mulatta
[27] = test system: Rhesus monkey; test: Unbound clearance in rhesus monkey at 0.5 mg/kg, iv or 2 mg/kg, po; assay type: ADME, organism-based, Macaca mulatta; conditions: in vivo
[28] = Volume of distribution in rhesus monkey at 0.5 mg/kg, iv or 2 mg/kg, po; assay type: ADME, organism-based, Macaca mulatta; conditions: in vivo
[29] = Half life in rhesus monkey at 0.5 mg/kg, iv or 2 mg/kg, po; assay type: ADME, organism-based, Macaca mulatta; conditions: in vivo
[30] = test system: Rhesus monkey; test: Total dose normalized AUC in rhesus monkey at 2 mg/kg, po; assay type: ADME, organism-based, Macaca mulatta; conditions: in vivo
[31] = test system: Rhesus monkey; test: Unbound dose normalized AUC in rhesus monkey at 2 mg/kg, po; assay type: ADME, organism-based, Macaca mulatta; conditions: in vivo
[32] = Oral bioavailability in rhesus monkey at 2 mg/kg; assay type: ADME, organism-based, Macaca mulatta; conditions: in vivo
[33] = Unbound fraction in rhesus monkey at 0.5 mg/kg, iv or 2 mg/kg, po; assay type: ADME, organism-based, Macaca mulatta; conditions: in vivo

| Structure (SMILES) | pEC50 [1] | Emax [2] [%] | pIC50 [3] | pIC50 [4] | pIC50 [6] | pEC50 [8] | Vd [9] [L/kg] | clearance [10] [mL/min/kg] | CL free [11] [mL/min/kg] | half-life [12] [h] | AUC/dose [13] [µM·h/mg/kg] | fAUC/dose [14] [µM·h/mg/kg] | bioavailability [15] [%] | fraction unbound [16] | clearance [17] [mL/min/kg] | CL free [18] [mL/min/kg] | Vd [19] [L/kg] | AUC/dose [21] [µM·h/mg/kg] | pIC50 [5] | AC50 [7] [µM] | further results |
| --- | --- | --- | --- | --- | --- | --- | --- | --- | --- | --- | --- | --- | --- | --- | --- | --- | --- | --- | --- | --- | --- |
| CCc1nnc([C@H]2[C@@H]3CN(C(=O)c4ccc(C[C@@H]5CC[C@H]([C@H](O)c6ccccc6)N5)cc4)C[C@@H]32)o1 | – | – | – | – | – | – | – | – | – | – | 0.21 | – | – | – | – | – | – | 0.46 | – | – | clearance [26]: 30 mL/min/kg; Vd [28]: 5.2 L/kg; AUC/dose [30]: 0.06 µM·h/mg/kg; bioavailability [32]: 5% |
| O=C(c1ccc(C[C@@H]2CC[C@H]([C@H](O)c3ccccc3)N2)cc1)N1CCN(Cc2nnn(CC3CC3)n2)CC1 | 8.28 | 99 | < 4.70 | < 4.70 | < 5.00 | 5.86 | – | – | – | – | – | – | – | – | – | – | – | – | < 4.52 | 70 | pIC50 [25]: 4.40 |

Further lines, with some results ahead:

| pEC50 [1] | Emax [2] [%] | pIC50 [3] | pIC50 [4] | pIC50 [6] | pEC50 [8] | Vd [9] [L/kg] | clearance [10] [mL/min/kg] | CL free [11] [mL/min/kg] | half-life [12] [h] | AUC/dose [13] [µM·h/mg/kg] | fAUC/dose [14] [µM·h/mg/kg] | bioavailability [15] [%] | fraction unbound [16] | clearance [17] [mL/min/kg] | CL free [18] [mL/min/kg] | Vd [19] [L/kg] | AUC/dose [21] [µM·h/mg/kg] | Structure (SMILES) | pIC50 [5] | AC50 [7] [µM] | further results |
| --- | --- | --- | --- | --- | --- | --- | --- | --- | --- | --- | --- | --- | --- | --- | --- | --- | --- | --- | --- | --- | --- |
| 8.82 | 101 | < 4.70 | < 4.70 | < 5.00 | 6.08 | 21 | 102 | 182 | 2.6 | 0.05 | 0.03 | 16 | 0.56 | 22 | 34 | 13 | 0.29 | O=C(c1ccc(C[C@@H]2CC[C@H]([C@H](O)c3ccccc3)N2)cc1)N1CCN(Cc2nnn(CC(F)F)n2)CC1 | < 4.52 | > 100 | half-life [20]: 8.5 h; fAUC/dose [22]: 0.19 µM·h/mg/kg; bioavailability [23]: 20%; fraction unbound [24]: 0.65 |
| 8.29 | 91 | < 4.70 | < 4.70 | < 5.00 | 5.82 | – | – | – | – | – | – | – | – | – | – | – | – | CCn1nnc(CN2CCN(C(=O)c3ccc(C[C@@H]4CC[C@H]([C@H](O)c5ccccc5)N4)cc3)CC2)n1 | < 4.52 | – | pIC50 [25]: < 4.22 |
| – | 87 to 88 | < 4.70 | < 4.70 | < 5.00 | 6.47 | 19 | 71 | 148 | 2.6 | 0.35 | 0.17 | 71 | 0.48 | 7.9 | 17 | 6.4 | 1.3 | O=C(c1ccc(C[C@@H]2CC[C@H]([C@H](O)c3ccccc3)N2)cc1)N1CCN(Cc2ccccn2)CC1 | < 4.52 | 54 | clearance [26]: 18 mL/min/kg; CL free [27]: 43 mL/min/kg; Vd [28]: 11 L/kg; half-life [20]: 12 h; half-life [29]: 5.8 h; AUC/dose [30]: 0.34 µM·h/mg/kg; fAUC/dose [22]: 0.62 µM·h/mg/kg; fAUC/dose [31]: 0.14 µM·h/mg/kg; bioavailability [23]: 27%; bioavailability [32]: 16%; fraction unbound [24]: 0.48; fraction unbound [33]: 0.42 |
